Experiments:
[1] = target: T1, Endothelin receptor type B (Homo sapiens, UniProt P24530); assay: In vitro inhibition of endothelin binding to human Endothelin B receptor using [125I]-labeled ET-1 competition assay
T1 sequence (P24530 whole entry): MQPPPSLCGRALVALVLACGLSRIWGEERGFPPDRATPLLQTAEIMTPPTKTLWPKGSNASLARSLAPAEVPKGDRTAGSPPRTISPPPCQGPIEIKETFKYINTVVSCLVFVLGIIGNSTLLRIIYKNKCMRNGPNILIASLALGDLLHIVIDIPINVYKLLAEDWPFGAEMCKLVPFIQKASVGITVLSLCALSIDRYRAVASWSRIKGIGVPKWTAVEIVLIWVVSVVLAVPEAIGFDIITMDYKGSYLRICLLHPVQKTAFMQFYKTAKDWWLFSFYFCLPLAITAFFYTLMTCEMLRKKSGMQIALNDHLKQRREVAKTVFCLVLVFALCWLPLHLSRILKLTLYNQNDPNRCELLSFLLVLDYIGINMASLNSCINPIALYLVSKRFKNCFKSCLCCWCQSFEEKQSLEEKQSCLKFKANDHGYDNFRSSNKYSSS
Method in brief: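 Membranes (0.75 mg/tube) from COS 7 cells transfected with human ETB. Buffer 30 mM HEPES pH 7.4, 150 mM NaCl, 5 mM MgCl2, 0.05% bacitracin, final 0.25% DMSO. Tracer 4 pM [125I]ET-1, nonspecific binding with 100 nM ET-1. Incubated 16–18 h at 24 °C, bound radioactivity gamma-counted. Run in triplicate.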

Endothelin-1 receptor = target: T2, Endothelin-1 receptor (Homo sapiens, UniProt P25101); assay: In vitro inhibition of endothelin binding to human Endothelin A receptor using [125I]-labeled ET-1 competition assay
T2 sequence (P25101 whole entry): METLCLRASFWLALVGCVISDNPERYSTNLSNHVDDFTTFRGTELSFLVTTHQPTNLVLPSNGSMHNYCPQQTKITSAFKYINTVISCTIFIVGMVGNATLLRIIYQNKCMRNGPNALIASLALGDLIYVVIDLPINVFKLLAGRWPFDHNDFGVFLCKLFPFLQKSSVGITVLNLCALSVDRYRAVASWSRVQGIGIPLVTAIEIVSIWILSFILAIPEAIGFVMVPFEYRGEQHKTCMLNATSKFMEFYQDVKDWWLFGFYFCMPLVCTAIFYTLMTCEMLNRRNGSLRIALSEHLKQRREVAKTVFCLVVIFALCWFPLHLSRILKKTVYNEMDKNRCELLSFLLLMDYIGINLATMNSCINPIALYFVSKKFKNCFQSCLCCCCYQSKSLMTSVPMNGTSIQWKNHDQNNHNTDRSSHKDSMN
Method in brief: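 Membranes from confluent TE 671 cells (endogenous human ETA), DNase-treated, 3 mg/tube. Buffer 30 mM HEPES pH 7.4, 150 mM NaCl, 5 mM MgCl2, 0.05% bacitracin, final 0.25% DMSO. Tracer 4 pM [125I]ET-1, nonspecific binding with 100 nM ET-1. Incubated 16–18 h at 24 °C, centrifuged, bound radioactivity gamma-counted. Run in triplicate.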

[2] = Compound at dose 60 mg/kg was administered to rats and Serum half life was determined; range = 2.5-3 h; assay type: ADME, organism-based; parameters: dose 60 mg/kg; settings: rat
Rattus norvegicus = assay: % inhibition of ET-1 induced pressor response in conscious rats 30 min after intravenous administration of 15 mg/kg of the compound; assay type: functional; settings: 0.5 h
Method in brief: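 Conscious rats rested 60 min in a restrainer. Autonomic blockade by iv atropine methyl nitrate (3 mg/kg) plus propranolol (2 mg/kg). Vehicle was 1 M Tris base or sodium bicarbonate. Control iv bolus ET-1 challenge ([…]), antagonist iv bolus once MAP returned to baseline, second ET-1 challenge 30 min later. Inhibition = 100 × (control − antagonist max pressor response)/control max pressor response.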

[3] = Compound at dose 60 mg/kg was administered to rats and Serum half life was determined; assay type: ADME, organism-based; parameters: dose 60 mg/kg; settings: rat

| Compound | IC50 [1] | IC50 (Endothelin-1 receptor) | half-life [2] | inhibition in vivo at 15 mg/kg (Rattus norvegicus) | half-life [3] |
| --- | --- | --- | --- | --- | --- |
| CC(=O)c1cc2c(cc1NC(=O)c1sccc1S(=O)(=O)Nc1onc(C)c1C)OCO2 | > 100000 nM | 31 nM | – | – | – |
| Cc1ccc(NC(=O)c2sccc2S(=O)(=O)Nc2onc(C)c2Br)cc1 | 9120 nM | 12 nM | – | – | – |
| Cc1noc(NS(=O)(=O)c2ccsc2C(=O)Nc2ccc(C(C)C)cc2)c1Br | 4370 nM | 20 nM | – | – | – |
| Cc1noc(NS(=O)(=O)c2ccsc2C(=O)N(C)c2ccccc2)c1Br | > 100000 nM | 1910 nM | – | – | – |
| COc1ccccc1NC(=O)c1sccc1S(=O)(=O)Nc1onc(C)c1Br | 61700 nM | 132 nM | – | – | – |
| Cc1noc(NS(=O)(=O)c2ccsc2C(=O)Nc2ccccc2C(=O)O)c1Br | 19500 nM | 214 nM | – | – | – |
| Cc1cc2c(cc1NC(=O)c1sccc1S(=O)(=O)Nc1onc(C)c1Cl)OCO2 | 35500 nM | – | – | – | – |
| COc1ccc(NC(=O)c2sccc2S(=O)(=O)Nc2onc(C)c2Cl)c(OC)c1 | 51900 nM | 15 nM | – | – | – |
| COc1ccc(NC(=O)c2sccc2S(=O)(=O)Nc2onc(C)c2Br)cc1 | 30200 nM | 24 nM | – | – | – |
| CC(=O)c1cc2c(cc1NC(=O)c1sccc1S(=O)(=O)Nc1onc(C)c1Cl)OCO2 | 32600 nM | 10 nM | 3 h | 18% | – |
| COc1cccc(NCc2sccc2S(=O)(=O)Nc2onc(C)c2Br)c1 | 7590 nM | 933 nM | – | – | – |
| Cc1noc(NS(=O)(=O)c2ccsc2C(=O)Nc2ccc(C(C)(C)C)cc2)c1Br | 6920 nM | 47 nM | – | – | – |
| Cc1noc(NS(=O)(=O)c2ccsc2C(=O)Nc2ccccc2)c1Br | 77600 nM | 166 nM | – | – | – |
| Cc1noc(NS(=O)(=O)c2ccsc2C(=O)Nc2cc3c(cc2OCCO)OCO3)c1Cl | 14400 nM | 5.1 nM | – | – | – |
| Cc1noc(NS(=O)(=O)c2ccsc2C(=O)Nc2cccc(C(=O)O)c2)c1Br | 117000 nM | – | – | – | – |
| Cc1noc(NS(=O)(=O)c2ccsc2C(=O)Nc2ccc3c(c2)OCO3)c1Br | 10100 nM | 19 nM | – | – | – |
| Cc1noc(NS(=O)(=O)c2ccsc2C(=O)Nc2cccc(O)c2)c1Br | 67500 nM | 146 nM | – | – | – |
| COc1ccc(NC(=O)c2sccc2S(=O)(=O)Nc2onc(C)c2Cl)c(C)c1 | 14000 nM | 2.6 nM | – | – | – |
| Cc1noc(NS(=O)(=O)c2ccsc2C(=O)NCc2ccccc2)c1Br | 97700 nM | 229 nM | – | – | – |
| Cc1noc(NS(=O)(=O)c2ccsc2C(=O)Nc2ccc(O)nn2)c1Br | – | 65 nM | – | – | – |
| Cc1nnc(NC(=O)c2sccc2S(=O)(=O)Nc2onc(C)c2Cl)s1 | > 100000 nM | 1290 nM | – | – | – |
| COc1cc(NC(=O)c2sccc2S(=O)(=O)Nc2onc(C)c2Cl)c(C(N)=O)cc1OC | 61000 nM | 10.8 nM | – | – | – |

| Compound | IC50 [1] | IC50 (Endothelin-1 receptor) | half-life [2] | inhibition in vivo at 15 mg/kg (Rattus norvegicus) | half-life [3] |
| --- | --- | --- | --- | --- | --- |
| CCCCc1ccc(NC(=O)c2sccc2S(=O)(=O)Nc2onc(C)c2Br)cc1 | 6170 nM | 200 nM | – | – | – |
| COc1cc(NC(=O)c2sccc2S(=O)(=O)Nc2onc(C)c2Cl)c(C(=O)O)cc1OC | > 100000 nM | 1430 nM | – | – | – |
| CCC(C)c1ccc(NC(=O)c2sccc2S(=O)(=O)Nc2onc(C)c2Br)cc1 (stereo not drawn) | 5890 nM | 54 nM | – | – | – |
| COc1cc(C#N)c(NC(=O)c2sccc2S(=O)(=O)Nc2onc(C)c2Cl)cc1OC | 12200 nM | 3.9 nM | – | – | – |
| CCc1ccc(NC(=O)c2sccc2S(=O)(=O)Nc2onc(C)c2Br)cc1 | 7410 nM | 17 nM | – | – | – |
| Cc1ccc(NC(=O)c2sccc2S(=O)(=O)Nc2onc(C)c2C)cc1 | 67600 nM | 32 nM | – | – | – |
| Cc1cc(NC(=O)c2sccc2S(=O)(=O)Nc2onc(C)c2Cl)no1 | – | 57 nM | – | – | – |
| Cc1ccc(NC(=O)c2sccc2S(=O)(=O)Nc2onc(C)c2Cl)c(O)c1 | 8240 nM | 6.6 nM | – | – | – |
| Cc1noc(NS(=O)(=O)c2ccsc2C(=O)Nc2cc3c(cc2CC(=O)N(C)C)OCO3)c1Cl | – | 9.3 nM | – | – | – |
| Cc1noc(NS(=O)(=O)c2ccsc2C(=O)Nc2cc3c(cc2C#N)OCO3)c1Cl | 40400 nM | 3.4 nM | – | 20% | 2.5 h |
| Cc1noc(NS(=O)(=O)c2ccsc2C(=O)Nc2cc3c(cc2CCCO)OCO3)c1Cl | 9080 nM | 6 nM | – | – | – |
| Cc1cccc(NC(=O)c2sccc2S(=O)(=O)Nc2onc(C)c2Br)c1 | 67400 nM | 104 nM | – | – | – |
| Cc1noc(NS(=O)(=O)c2ccsc2C(N)=O)c1Br | > 100000 nM | – | – | – | – |
| Cc1noc(NS(=O)(=O)c2ccsc2C(=O)Nc2cc3c(cc2CC#N)OCO3)c1Cl | 25700 nM | 3.8 nM | – | – | – |
| Cc1ccccc1NC(=O)c1sccc1S(=O)(=O)Nc1onc(C)c1Br | > 100000 nM | 27 nM | – | – | – |
| COc1cccc(NC(=O)c2sccc2S(=O)(=O)Nc2onc(C)c2Br)c1 | 63100 nM | 85 nM | – | – | – |
| Cc1ccc(NC(=O)c2sccc2S(=O)(=O)Nc2onc(C)c2Cl)nc1 | 44700 nM | 13 nM | – | – | – |
| CC(=O)OCCOc1cc2c(cc1NC(=O)c1sccc1S(=O)(=O)Nc1onc(C)c1Cl)OCO2 | 15800 nM | 6.1 nM | – | – | – |
| COC(=O)c1cc(OC)c(OC)cc1NC(=O)c1sccc1S(=O)(=O)Nc1onc(C)c1Cl | > 100000 nM | 549 nM | – | – | – |
| Cc1ccc(NC(=O)c2sccc2S(=O)(=O)Nc2onc(C)c2Cl)cc1 | – | 15 nM | – | – | – |
| Cc1noc(NS(=O)(=O)c2ccsc2C(=O)Nc2ccc(-c3ccccc3)cc2)c1Br | 8710 nM | 977 nM | – | – | – |
